The source of these data is the RNAGym collection of RNA variant scans (doi:10.1038/nmeth.2970).

The labels stand for the following.
B1: GFP aptamer (parent)
chain: GCUUCUGGACUGCGAUGGGAGCACGAAACGUCGUGGCGCAAUUGGGUGGGGAAAGUCCUUAAAAGAGGGCCACCACAGAAGC
B2: NELF-E aptamer (parent)
chain: CCCAACGACUGCCGAGCGAGAUUACGCUUGAGCGCCCCACUGAGGAUGCCCACGGGCGAUUGGGGCACGG

The variants in one series derive from B1. As to the kind of experiment: HiTS-RAP. As to conditions: with EGFP. Put shortly: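 Aptamer DNA templates carrying a T7 promoter and ter site were sequenced on an Illumina GAIIx flowcell, then transcribed in situ by T7 RNA polymerase and halted by GST-Tus (30 minutes, 37°C). Clusters were imaged after 30-minute room-temperature equilibration with EGFP-mOrange at 0.04 nM to 625 nM in fivefold steps. Intensities were decay-corrected, normalised to sequencing intensity and averaged per sequence. Kd came from weighted Hill fits per lane, geometrically averaged over three lanes, with non-rising sequences set to 125 nM.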
As to C37A, the Kd was found to be 5.05 nM. Same read-out and setting: for C37G the value was 15.5 nM; for U11C A77G, 9.02 nM.

A27G G68A: the Kd was 17.3 nM.

On to C22U A41G, for which the Kd came out at 21.2 nM. Still for that read-out and setting: the result for A41G U47C reads 2.42 nM; that for G14A A26G, 7.76 nM; that for U31C U42C, 19.5 nM. Same read-out and setting: the result for G33A A79G reads 11.9 nM. The same measure, in the same setting: for A20G U31C the value was 35.3 nM; for A9G A27G, 21 nM; for C24U A41G, 11.7 nM. Consider A15G A28G, for which the Kd is 3.9 nM. Still for that read-out and setting: for C10U A77G the value was 36 nM; for C5U, 4.3 nM.

On to C5G, for which the Kd came to 5.26 nM. The same measure, in the same setting: the result for C5A reads 8.09 nM. Same read-out and setting: the result for C10U A28G reads 4.55 nM. On to U34C C58U, for which the Kd was found to be 68.2 nM. Turning to A28G G68A, the Kd turned out to be 32.8 nM. The same measure, in the same setting: for A15G G25A the value was 2.42 nM; for U31G, 3.99 nM; for U31A, 4.16 nM. The same measure, in the same setting: for U31C the value was 4.31 nM.

Consider G30A G68A, for which the Kd turned out to be 31.8 nM. Still for that read-out and setting: for C24U G68A the value was 54.1 nM; for C39U, 10.3 nM. Turning to C39G, the Kd was 9.2 nM. Take U6G: the Kd turned out to be 7.45 nM. As to U6C, the Kd was 8.4 nM. Consider U6A, for which the Kd was found to be 8.81 nM. Turning to A27G C74U, the Kd came to 3.31 nM. Still for that read-out and setting: the result for U31C U43C reads 1.5 nM; that for A20G A27G, 4.69 nM.

On to U16C U59C, for which the Kd was determined as 7.5 nM.

Regarding U16G, the Kd came to 2.69 nM. The same measure, in the same setting: for U16A the value was 5.38 nM; for U16C, 6.81 nM. Take A20G: the Kd was 8.28 nM. The same measure, in the same setting: the result for A20C reads at least 125 nM; that for A20U, at least 125 nM; that for A27G C58U, 0.55 nM.

As for A23C, the Kd amounted to 13.2 nM. On to A23G, for which the Kd was found to be 5.87 nM. Turning to A23U, the Kd is 11.2 nM. On the same count and under the same terms, for G36C the value was at least 125 nM. Turning to G36A, the Kd is 63.3 nM. With G36U, the Kd is at least 125 nM.

As for A27G A28G, the Kd was 4.44 nM.

Regarding A20G G44A, the Kd came out at 13 nM. Same read-out and setting: for C29U U31C the value was 2.86 nM. For G35A, the Kd is at least 125 nM. For the variant G35C, the Kd is at least 125 nM. The same measure, in the same setting: for G35U the value was at least 125 nM; for C10G A20G, 4.36 nM; for G33A C73U, 8.48 nM.

For A27G A40G, the Kd was found to be 2.81 nM. The same measure, in the same setting: for A27G A79G the value was 2.94 nM; for C13U U34C, 36.2 nM. As to U31C C58U, the Kd was 1.14 nM. Consider U31C A41G, for which the Kd came to 3.04 nM. Consider A27G A75G, for which the Kd was 5.08 nM. For A28G U47A, the Kd turned out to be 3.89 nM. Consider A28G U47C, for which the Kd was determined as 1.08 nM. Same read-out and setting: the result for U42C A77G reads 13.7 nM; that for A20G A23G, 1.51 nM; that for C37U C73U, 24 nM. Same read-out and setting: the result for C10U G14A reads 6.22 nM; that for A27C, 4.47 nM. The same measure, in the same setting: for A27U the value was 3.98 nM; for A27G, 4.28 nM; for G38C, 83.5 nM.

For the variant G38U, the Kd was 14.5 nM.

With G38A, the Kd came out at 28 nM. A23G A26G: the Kd came out at 35.8 nM.

G30A C74U: the Kd stood at 5.86 nM. C10U C37U: the Kd worked out at 14.3 nM.

Turning to A20G G33A, the equilibrium dissociation constant (Kd) turned out to be 49 nM. Same read-out and setting: for A20G A28G the value was 15.5 nM; for A28G U31C, 5.74 nM. Same read-out and setting: the result for G14A A28G reads 4.8 nM; that for A26G A27G, 2.12 nM. Same read-out and setting: the result for C10G reads 4.07 nM; that for C10U, 4.3 nM; that for C10A, 3.61 nM. As to C24U C58U, the Kd came to 2.39 nM. Take G14A C32U: the Kd worked out at 15.4 nM. Consider C10U A27G, for which the Kd stood at 3.1 nM. On the same count and under the same terms, the result for C13U C74U reads 17.4 nM; that for U31C G68A, 28.1 nM; that for U11C C73U, 44.7 nM. Consider C22U U43C, for which the Kd worked out at 2.31 nM. In the case of C32U G68A, the Kd was found to be 60.2 nM. Same read-out and setting: the result for C22U C58U reads 12.7 nM; that for A26G, 4.22 nM; that for A26U, 4.33 nM. Consider A26C, for which the Kd was 4.53 nM. Same read-out and setting: for C22U A28G the value was 10.1 nM; for A40C, at least 125 nM. As to A40G, the Kd was determined as 4.95 nM.

As to A40U, the Kd amounted to 21.7 nM. For the variant C10U A23G, the Kd is 5.08 nM.

For A26G C70U, the Kd was determined as 0.997 nM.

As to A28G A79G, the Kd was found to be 3.44 nM.

As to A26G A77G, the Kd amounted to 3.88 nM. Take U11C U31C: the Kd worked out at 14.2 nM. Still for that read-out and setting: for A27G U31C the value was 4.55 nM; for U31C A75G, 14 nM; for C22A, 13.8 nM. For C22G, the equilibrium dissociation constant (Kd) was found to be 29.1 nM. In the case of C22U, the Kd was 9.58 nM.

The next series covers variants of B2. The series can be described thus: HiTS-RAP. As to conditions: with NELF-E (Drosophila). Put shortly: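 Aptamer DNA templates carrying a T7 promoter and ter site were sequenced on an Illumina GAIIx flowcell, then transcribed in situ by T7 RNA polymerase and halted by GST-Tus (30 minutes, 37°C). Clusters were imaged after 30-minute room-temperature equilibration with NELF-E-mOrange at 0.064 to 1000 nM in HEPES binding buffer, and only the first binding curve was used. Intensities were normalised to sequencing intensity and averaged per sequence. Kd came from weighted Hill fits, keeping fits with variance below 1,000,000.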
U61G G62U: the Kd stood at 5.22 nM. Same read-out and setting: for G63U G65U the value was 5.32 nM; for G62U G64U, 5.62 nM. Consider A67G, for which the Kd stood at 5.33 nM.

For A67C, the Kd is 4.99 nM. In the case of A67U, the Kd amounted to 6.41 nM.

For G65U, the Kd amounted to 6.03 nM. Turning to G65A, the Kd stood at 4.39 nM.

With G65C, the Kd turned out to be 14 nM. On the same count and under the same terms, the result for G58U A59G reads 5.09 nM; that for G58C, 65.3 nM. The same measure, in the same setting: the result for G58U reads 9.77 nM. Still for that read-out and setting: the result for G58A reads 9.31 nM. Regarding C57G, the Kd was 6.36 nM. The same measure, in the same setting: the result for C57U reads 5.5 nM; that for A59C, 110 nM. Same read-out and setting: the result for A59G reads 47.9 nM; that for A59U, 72.2 nM; that for C66U, 4.61 nM.

Turning to C66A, the Kd stood at 4.61 nM. The same measure, in the same setting: the result for C66G reads 4.38 nM; that for G63U, 10.3 nM; that for G63C, 33.8 nM. As to G63A, the Kd is 12.8 nM. Consider G69C, for which the Kd amounted to 5.52 nM. Same read-out and setting: the result for G69A reads 4.82 nM; that for G69U, 5.33 nM; that for C68U, 4.59 nM. Turning to C68A, the Kd was found to be 5.29 nM. Take C68G: the Kd was 4.57 nM. As to G62U, the Kd came to 7.51 nM. Same read-out and setting: the result for G62A reads 16.9 nM; that for G62C, 48.2 nM. G70U: the Kd amounted to 5.07 nM. On the same count and under the same terms, the result for G70C reads 4.44 nM. Still for that read-out and setting: the result for G70A reads 4.46 nM. Consider G65U C66G, for which the Kd is 4.98 nM.

As for A59G G64A, the Kd was 44.7 nM. As to G64A G65U, the Kd is 5.13 nM.

G64C: the Kd stood at 7.73 nM. Same read-out and setting: the result for G64A reads 7.74 nM; that for G64U, 7.29 nM; that for U61A A67G, 27.4 nM. The same measure, in the same setting: for U61A A67U the value was 49.7 nM. On the same count and under the same terms, the result for G64C G65U reads 5.12 nM; that for C57U A67G, 4.59 nM. As for U61C, the Kd was 63.7 nM.

U61A: the Kd stood at 28.4 nM. For U61G, the Kd worked out at 7.54 nM.

Regarding U61C A67G, the Kd was found to be 68.2 nM. Consider G64A A67G, for which the Kd came to 4.84 nM.

Consider G64A A67U, for which the Kd was 35.5 nM. Turning to U60G, the Kd is 5.2 nM. On the same count and under the same terms, for U60C the value was 9.28 nM. The same measure, in the same setting: for U60A the value was 9.5 nM. Still for that read-out and setting: for G65U A67U the value was 8.45 nM.
